In ChEMBL document CHEMBL3085638, “Synthesis of novel ciprofloxacin analogues and evaluation of their anti-proliferative effect on human cancer cell lines” (2013) one finds Activity and viability data, which are given here for 5 molecules.

The source made the active and inactive calls. No cut-off for these calls is given here.

Test [1] relates to CCRF-CEM. In words: Antiproliferative activity against human CCRF-CEM cells assessed as cell viability at 10 uM after 72 hrs by CellTiter assay. Format: functional, cell-based. An outline of the steps:
(§1)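 Doxorubicin was the positive control at 10 µM. ATCC cells were grown in EMEM with 10% FBS and 1% penicillin/streptomycin at 37 °C under 5% CO2, seeded at 5000 cells/well, and treated 72 h after seeding for a 72 h exposure. Viability was read by CellTiter 96 AQueous One reagent (1 h, 37 °C) as A490, minus a cell-free blank, and expressed as % of untreated control.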

Test [2] relates to MDA-MB-468. In words: Antiproliferative activity against human MDA-MB-468 cells assessed as cell viability at 10 uM after 72 hrs by CellTiter assay. It counts as functional, cell-based. Put shortly:
as §1

In test [3] the test system is HCT-116. In words: Antiproliferative activity against human HCT116 cells assessed as cell viability at 10 uM after 72 hrs by CellTiter assay. Format: functional, cell-based. An outline of the steps: as §1
Test [4] relates to CCRF-CEM. Nature of the test: Antiproliferative activity against human CCRF-CEM cells assessed as cell viability at 50 uM by CellTiter assay relative to DMSO control. Format: functional, cell-based.
Test [5] deals with HCT-116. In words: Antiproliferative activity against human HCT116 cells assessed as cell viability at 50 uM after 72 hrs by CellTiter assay relative to DMSO control. As to conditions: HCT-116, 72 h, read-out: Activity. It counts as functional. Put shortly: (§2)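 ATCC-derived cells kept in EMEM with 10% FBS and 1% penicillin/streptomycin at 37 °C under 5% CO2. At 75–80% confluency, 5000 cells/well were seeded, then after 72 h exposed to 50 µM compound in triplicate for 72 h. CellTiter 96 AQueous One reagent was added for 1 h at 37 °C and formazan A490 read, with cell-free medium plus reagent as blank. Results are % of untreated control.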

Test [6] deals with CCRF-CEM. In words: Antiproliferative activity against human CCRF-CEM cells assessed as cell viability at 50 uM after 72 hrs by CellTiter assay relative to DMSO control. It counts as functional. As to conditions: read-out: Activity. Put shortly:
as §2

For test [7], the system named is MDA-MB-468. In words: Antiproliferative activity against human MDA-MB-468 cells assessed as cell viability at 50 uM after 72 hrs by CellTiter assay relative to DMSO control. It counts as functional. As to conditions: MDA-MB-468, 72 h, read-out: Activity. Put shortly: as §2
Test [8] deals with CCRF-CEM. Nature of the test: Antiproliferative activity against human CCRF-CEM cells assessed as cell viability at 50 uM after 96 hrs by CellTiter assay relative to DMSO control. Format: functional. As to conditions: read-out: Activity.
Test [9] relates to CCRF-CEM. In words: Antiproliferative activity against human CCRF-CEM cells assessed as cell viability at 50 uM after 48 hrs by CellTiter assay relative to DMSO control. Format: functional. As to conditions: read-out: Activity.
In test [10] the test system is CCRF-CEM. Nature of the test: Antiproliferative activity against human CCRF-CEM cells assessed as cell viability at 50 uM after 24 hrs by CellTiter assay relative to DMSO control. It counts as functional. Particulars: read-out: Activity.

Turning to `COc1cccc2c1C(=O)c1c(O)c3c(c(O)c1C2=O)C[C@@](O)(C(=O)CO)C[C@@H]3O[C@H]1C[C@H](N)[C@H](O)[C@H](C)O1`, the outcome in the test with CCRF-CEM [1], in the test with MDA-MB-468 [2] and with HCT-116 [3] was Active.

Turning to `O=C(O)c1cn(C2CC2)c2cc(N3CCNCC3)c(F)cc2c1=O`, in the test with CCRF-CEM [4], the result was Active.

Take `O=C(O)c1cn(C2CC2)c2cc(N3CCN(C(=O)CN4CCN(C(c5ccc(F)cc5)c5ccc(F)cc5)CC4)CC3)c(F)cc2c1=O`: the viability at 50 µM with HCT-116 [5] was 35%; in the test with CCRF-CEM [6], 38%; in the test with MDA-MB-468 [7] it was 35%; in the test with CCRF-CEM [8], 43%; with CCRF-CEM [9], 27%; in the test on CCRF-CEM [10] it was 19%. Further, the Activity entry with CCRF-CEM [4] (TDE = time-dependent effect) was “tde”.

Take `O=C(O)c1cn(C2CC2)c2cc(N3CCN(C(=O)CN4CCN(C(c5ccccc5)c5ccccc5)CC4)CC3)c(F)cc2c1=O`: the viability at 50 µM in the test on MDA-MB-468 [7] was at most 35%.

Turning to `O=C(O)c1cn(C2CC2)c2cc(N3CCN(C(=O)CN4CCN(c5ccc(F)c(F)c5)CC4)CC3)c(F)cc2c1=O`, the viability at 50 µM with HCT-116 [5], in the test on CCRF-CEM [6] and in the test with MDA-MB-468 [7] was 35% in each case.
